This note sets out measurements from ChEMBL document CHEMBL1145801, “Inhibition of Cdc25 phosphatases by indolyldihydroxyquinones” (J Med Chem, 2003).

Test [1] deals with T1, M-phase inducer phosphatase 1 (Homo sapiens) (UniProt P30304).
T1 sequence (whole entry): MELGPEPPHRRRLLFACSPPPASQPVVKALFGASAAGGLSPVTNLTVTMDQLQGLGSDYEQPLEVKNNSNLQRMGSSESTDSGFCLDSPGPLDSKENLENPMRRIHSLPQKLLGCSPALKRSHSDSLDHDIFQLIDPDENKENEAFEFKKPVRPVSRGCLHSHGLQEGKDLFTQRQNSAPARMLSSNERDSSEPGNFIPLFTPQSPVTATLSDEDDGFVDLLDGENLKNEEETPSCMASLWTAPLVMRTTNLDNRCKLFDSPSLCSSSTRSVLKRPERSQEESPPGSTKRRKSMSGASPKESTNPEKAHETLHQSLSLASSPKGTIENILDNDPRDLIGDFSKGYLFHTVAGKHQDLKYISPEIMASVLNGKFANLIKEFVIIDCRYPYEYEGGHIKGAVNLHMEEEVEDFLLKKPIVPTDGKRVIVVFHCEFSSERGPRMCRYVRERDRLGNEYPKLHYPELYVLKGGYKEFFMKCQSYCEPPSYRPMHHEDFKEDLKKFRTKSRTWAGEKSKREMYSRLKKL
Description: Percent inhibition of cell division cycle 25A at 50 uM. Put shortly: (§1)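 Single-point screen at 50 μM inhibitor against Cdc25A, Cdc25B or Cdc25C with 50 μM 3-O-methylfluorescein phosphate, product followed at 477 nm in time-dependent assays. Activity was compared with a simultaneous no-inhibitor control, and selected compounds were run in duplicate (average error ±7%).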

The target in test [2] is T2, M-phase inducer phosphatase 2 (Homo sapiens) (UniProt P30305).
T2 sequence (whole entry): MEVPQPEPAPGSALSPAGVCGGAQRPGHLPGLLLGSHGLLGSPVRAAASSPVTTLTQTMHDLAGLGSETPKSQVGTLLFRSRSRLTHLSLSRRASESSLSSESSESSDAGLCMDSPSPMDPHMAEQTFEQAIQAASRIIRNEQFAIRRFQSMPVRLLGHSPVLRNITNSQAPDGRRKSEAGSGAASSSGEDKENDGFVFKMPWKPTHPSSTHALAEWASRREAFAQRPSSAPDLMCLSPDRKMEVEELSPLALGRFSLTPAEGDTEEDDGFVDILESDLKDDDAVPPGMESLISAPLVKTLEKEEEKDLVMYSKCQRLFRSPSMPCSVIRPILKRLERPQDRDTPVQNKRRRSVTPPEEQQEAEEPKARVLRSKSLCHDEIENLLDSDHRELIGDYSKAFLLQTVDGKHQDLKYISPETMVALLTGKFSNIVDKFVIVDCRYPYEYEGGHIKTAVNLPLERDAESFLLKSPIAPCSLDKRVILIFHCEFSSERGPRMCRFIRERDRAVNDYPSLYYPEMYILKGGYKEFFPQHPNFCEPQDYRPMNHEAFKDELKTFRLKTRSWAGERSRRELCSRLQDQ
Description: Percent inhibition of cell division cycle 25B at 50 uM. Put shortly: as §1

The target of test [3] is T3, M-phase inducer phosphatase 3 (Homo sapiens) (UniProt P30307).
T3 sequence (whole entry): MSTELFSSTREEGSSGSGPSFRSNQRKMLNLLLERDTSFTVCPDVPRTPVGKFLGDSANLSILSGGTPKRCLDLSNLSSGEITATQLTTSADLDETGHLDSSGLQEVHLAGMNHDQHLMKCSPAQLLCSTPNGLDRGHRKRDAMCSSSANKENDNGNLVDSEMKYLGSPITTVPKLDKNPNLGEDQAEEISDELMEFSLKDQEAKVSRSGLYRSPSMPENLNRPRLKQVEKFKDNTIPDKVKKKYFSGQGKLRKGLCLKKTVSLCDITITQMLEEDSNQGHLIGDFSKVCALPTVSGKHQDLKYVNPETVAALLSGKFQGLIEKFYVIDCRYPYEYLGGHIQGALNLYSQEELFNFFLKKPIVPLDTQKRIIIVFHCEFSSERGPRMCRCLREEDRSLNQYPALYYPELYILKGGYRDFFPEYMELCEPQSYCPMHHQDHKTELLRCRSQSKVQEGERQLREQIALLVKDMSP
Put plainly: Percent inhibition of cell division cycle 25 degree C at 50 uM. Put shortly:
as §1

In the case of `CCc1[nH]c2ccccc2c1C1=C(O)C(O)=CC(=O)C1=O`, the inhibition (in general, the change of the read-out against control, counted positive when it falls) was 15% in test [1], 36% in test [2] and 14% in test [3].
With `CC(C)(C)c1[nH]c2ccccc2c1C1=C(O)C(O)=CC(=O)C1=O`, the inhibition stood at 30% in test [1], 11% in test [2] and 0% in test [3].
Consider `O=C1C=C(O)C(=O)C(c2c[nH]c3cccc(OCc4ccccc4)c23)=C1O`, for which the inhibition in test [1] amounted to 48%; in test [2] it was 0%; in test [3] it was 2%.
On to `COc1cc2[nH]cc(C3=C(O)C(O)=CC(=O)C3=O)c2cc1OC`, for which the inhibition was 54% in test [1], 19% in test [2] and 20% in test [3].
`O=C1C=C(O)C(=O)C(c2c[nH]c3ccc(Cl)cc23)=C1O`: the inhibition worked out at 59% in test [1], 32% in test [2] and 45% in test [3].
As for `COc1ccc2[nH]cc(C3=C(O)C(O)=CC(=O)C3=O)c2c1`, the inhibition in test [1], in test [2] and in test [3] was 0% in each case.
For `Cc1ccc2[nH]c(C)c(C3=C(O)C(O)=CC(=O)C3=O)c2c1`, the inhibition in test [1] was determined as 18%; in test [2] it was 20%; in test [3], 25%.
In the case of `O=C1C=C(O)C(=O)C(c2c[nH]c3cccc(Br)c23)=C1O`, the inhibition in test [1] was found to be 51%; in test [2], 6%; in test [3], 54%.
On to `C=CC(C)(C)c1[nH]c2ccccc2c1C1=C(O)C(O)=CC(=O)C1=O`, for which the inhibition came to 12% in test [1], 0% in test [2] and 21% in test [3].
Consider `Cc1[nH]c2ccc(Cl)cc2c1C1=C(O)C(O)=CC(=O)C1=O`, for which the results for the inhibition in test [1], in test [2] and in test [3] were 0%, 42% and 30%, respectively.
Consider `O=C1C=C(O)C(=O)C(c2c[nH]c3cc(OCc4ccccc4)ccc23)=C1O`, for which the inhibition in test [1] came out at 82%; in test [2], 97%; in test [3], 92%.
As for `Cn1cc(C2=C(O)C(O)=CC(=O)C2=O)c2ccccc21`, the figures for the inhibition in test [1], in test [2] and in test [3] were 18%, 42% and 19%, respectively.
With `COc1cccc2c(C3=C(O)C(O)=CC(=O)C3=O)c[nH]c12`, the inhibition came out at 0% in test [1], 15% in test [2] and 13% in test [3].
The matching figures for `Cc1[nH]c2ccccc2c1C1=C(O)C(O)=CC(=O)C1=O`: 24%, 9% and 5%.
In the case of `Cc1ccc2c(C3=C(O)C(O)=CC(=O)C3=O)c[nH]c2c1`, the inhibition in test [1] came to 66%; in test [2], 16%; in test [3], 28%.
Consider `O=C1C=C(O)C(=O)C(c2c[nH]c3cc4c(cc23)OCO4)=C1O`, for which the figures for the inhibition in test [1], in test [2] and in test [3] were 99%, 88% and 63%, respectively.
For `CC1(c2[nH]c3ccccc3c2C2=C(O)C(O)=CC(=O)C2=O)CCCCC1`, the inhibition was 44% in test [1], 11% in test [2] and 22% in test [3].
Regarding `CC1(c2[nH]c3ccccc3c2C2=C(O)C(O)=CC(=O)C2=O)CC1`, the inhibition in test [1] turned out to be 0%; in test [2], 17%; in test [3], 0%.
In the case of `Cc1[nH]c2c(C)cccc2c1C1=C(O)C(O)=CC(=O)C1=O`, the inhibition in test [1], in test [2] and in test [3] was 0% in each case.
Take `O=C1C=C(O)C(=O)C(c2c[nH]c3c(F)cccc23)=C1O`: the inhibition in test [1] came out at 100%; in test [2], 67%; in test [3] it was 68%.
The matching figures for `Cc1ccc2c(C3=C(O)C(O)=CC(=O)C3=O)c[nH]c2c1C`: 9%, 32% and 20%.
`Cc1cccc2c(C3=C(O)C(O)=CC(=O)C3=O)c[nH]c12`: the inhibition in test [1] was found to be 0%; in test [2], 0%; in test [3] it was 1%.
